Measured values from ChEMBL document CHEMBL1781959, “Synthesis and in vitro antitumor activity of substituted quinazoline and quinoxaline derivatives: search for anticancer agent” (Eur J Med Chem, 2011).

Assays:
[1] = system: K562; assay: Growth inhibition of human K562 cells after 48 hrs by SRB assay; assay type: functional; conditions: K562, 48 h
Method in brief: (§1)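 NCI 60-panel five-dose assay at 0.01, 0.1, 1, 10 and 100 μM. Cells in RPMI 1640 with 5% FBS and 2 mM L-glutamine, preincubated 24 h, with time-zero plates TCA-fixed. Drug exposure 48 h at 37 °C. Read by SRB staining at 515 nm. GI50 is the concentration where [(Ti−Tz)/(C−Tz)]×100 = 50, taken from log concentration versus % growth curves.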

[2] = Growth inhibition of human […] cells after 48 hrs by SRB assay; assay type: functional; method in brief: as §1
[3] = system: SR; assay: Growth inhibition of human SR cells after 48 hrs by SRB assay; assay type: functional
Method in brief: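 Leukemia suspension line in the NCI-60 screen, grown in RPMI 1640 with 5% FBS and 2 mM L-glutamine and preincubated for 24 h. Exposure was either a single 10^-5 M dose or five doses from 0.01 to 100 μM, for 48 h at 37 °C. Settled cells were fixed with 80% TCA (16% final), stained with SRB, and read at 515 nm. GI50 was derived from % growth against time-zero and untreated controls.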

[4] = system: A549; assay: Growth inhibition of human A549 cells after 48 hrs by SRB assay; assay type: functional; conditions: A549, 48 h; method in brief: as §1
[5] = system: HOP-62; assay: Growth inhibition of human HOP62 cells after 48 hrs by SRB assay; assay type: functional; conditions: HOP-62, 48 h; method in brief: as §1
[6] = system: COLO 205; assay: Growth inhibition of human COLO205 cells after 48 hrs by SRB assay; assay type: functional; conditions: COLO 205, 48 h; method in brief: as §1
[7] = system: HCC 2998; assay: Growth inhibition of human HCC2998 cells after 48 hrs by SRB assay; assay type: functional; conditions: HCC 2998, 48 h; method in brief: as §1
[8] = system: HCT-116; assay: Growth inhibition of human HCT116 cells after 48 hrs by SRB assay; assay type: functional; conditions: HCT-116, 48 h; method in brief: as §1
[9] = system: SF-539; assay: Growth inhibition of human SF539 cells after 48 hrs by SRB assay; assay type: functional; conditions: SF-539, 48 h
Method in brief: (§2)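 NCI-60 panel cells grown in RPMI 1640 with 5% FBS and 2 mM L-glutamine, then seeded at 5000–40,000 cells/well by doubling time and preincubated for 24 h. Compound in DMSO was tested either at 10^-5 M alone or at 0.01–100 μM in five doses, for 48 h at 37 °C. Cells were fixed with cold TCA (10% final), stained with SRB, and read at 515 nm. GI50 was taken from % growth relative to time-zero and control wells.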

[10] = system: SK-MEL-5; assay: Growth inhibition of human SK-MEL-5 cells after 48 hrs by SRB assay; assay type: functional; conditions: SK-MEL-5, 48 h; method in brief: as §2
[11] = system: OVCAR-4; assay: Growth inhibition of human OVCAR4 cells after 48 hrs by SRB assay; assay type: functional; conditions: OVCAR-4, 48 h; method in brief: as §1
[12] = system: TK-10; assay: Growth inhibition of human TK10 cells after 48 hrs by SRB assay; assay type: functional; conditions: TK-10, 48 h; method in brief: as §2
[13] = Growth inhibition of human Hs 578T cells after 48 hrs by SRB assay; assay type: functional; method in brief: as §1
[14] = system: BT-549; assay: Growth inhibition of human BT549 cells after 48 hrs by SRB assay; assay type: functional; conditions: BT-549, 48 h; method in brief: as §1
[15] = system: T47D; assay: Growth inhibition of human T47D cells after 48 hrs by SRB assay; assay type: functional; method in brief: as §2
[16] = system: SR; assay: Cytotoxicity against human SR cells after 48 hrs by SRB assay; assay type: cell-based
Method in brief: (§3)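 NCI-60 five-dose screen. Cells grown in RPMI 1640 with 5% FBS and 2 mM L-glutamine and pre-incubated 24 h; a time-zero plate is TCA-fixed. Drug added at 0.01, 0.1, 1, 10 and 100 µM (DMSO stock) for 48 h at 37 °C, 5% CO2. Fixed with cold TCA (10% final for adherent, 16% for suspension cells), stained with 0.4% SRB, A515. GI50, TGI and LC50 taken from dose-response curves.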

[17] = system: K562; assay: Cytotoxicity against human K562 cells after 48 hrs by SRB assay; assay type: cell-based; conditions: k562, 48 h
Method in brief: (§4)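 NCI-60 five-dose screen in RPMI 1640 with 5% FBS and 2 mM L-glutamine; 5000–40,000 cells/well, 24 h pre-incubation. DMSO stocks diluted to 0.01, 0.1, 1, 10 and 100 μM final; 48 h at 37 °C, 5% CO2. Fixed with TCA (10% final adherent, 16% suspension), stained with 0.4% SRB, A515. GI50, TGI and LC50 taken from time-zero, control and test absorbances.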

[18] = system: HL-60(TB); assay: Cytotoxicity against human HL-60(TB) cells after 48 hrs by SRB assay; assay type: cell-based; method in brief: as §4
[19] = system: HOP-62; assay: Cytotoxicity against human HOP62 cells after 48 hrs by SRB assay; assay type: cell-based; conditions: hop-62, 48 h; method in brief: as §4
[20] = system: NCI-H460; assay: Cytotoxicity against human NCI-H460 cells after 48 hrs by SRB assay; assay type: cell-based; conditions: nci-h460, 48 h; method in brief: as §4
[21] = system: COLO 205; assay: Cytotoxicity against human COLO205 cells after 48 hrs by SRB assay; assay type: cell-based; conditions: colo 205, 48 h; method in brief: as §4
[22] = system: HCC 2998; assay: Cytotoxicity against human HCC2998 cells after 48 hrs by SRB assay; assay type: cell-based; conditions: hcc 2998, 48 h; method in brief: as §4
[23] = system: HCT-116; assay: Cytotoxicity against human HCT116 cells after 48 hrs by SRB assay; assay type: cell-based; conditions: hct-116, 48 h; method in brief: as §4
[24] = system: KM12; assay: Cytotoxicity against human KM12 cells after 48 hrs by SRB assay; assay type: cell-based; conditions: km12, 48 h; method in brief: as §4
[25] = system: SF-539; assay: Cytotoxicity against human SF539 cells after 48 hrs by SRB assay; assay type: cell-based; conditions: sf-539, 48 h; method in brief: as §4
[26] = system: U-251; assay: Cytotoxicity against human U251 cells after 48 hrs by SRB assay; assay type: cell-based; conditions: u-251, 48 h; method in brief: as §3
[27] = system: LOX IMVI; assay: Cytotoxicity against human LOXIMVI cells after 48 hrs by SRB assay; assay type: cell-based; method in brief: as §4
[28] = system: MDA-MB-435; assay: Cytotoxicity against human MDA-MB-435 cells after 48 hrs by SRB assay; assay type: cell-based; conditions: mda-mb-435, 48 h; method in brief: as §4
[29] = system: SK-MEL-5; assay: Cytotoxicity against human SK-MEL-5 cells after 48 hrs by SRB assay; assay type: cell-based; conditions: sk-mel-5, 48 h; method in brief: as §4
[30] = system: SN12C; assay: Cytotoxicity against human SN12C cells after 48 hrs by SRB assay; assay type: cell-based; method in brief: as §4
[31] = system: MDA-MB-231; assay: Cytotoxicity against human MDA-MB-231 cells after 48 hrs by SRB assay; assay type: cell-based; conditions: mda-mb-231, 48 h; method in brief: as §4
[32] = system: BT-549; assay: Cytotoxicity against human BT549 cells after 48 hrs by SRB assay; assay type: cell-based; conditions: bt-549, 48 h; method in brief: as §4
[33] = system: T47D; assay: Cytotoxicity against human T47D cells after 48 hrs by SRB assay; assay type: cell-based; method in brief: as §3
[34] = system: MDA-MB-468; assay: Cytotoxicity against human MDA-MB-468 cells after 48 hrs by SRB assay; assay type: cell-based; conditions: mda-mb-468, 48 h; method in brief: as §4

O=c1c2ccccc2nc(-c2ccco2)n1/N=C/c1ccccc1Cl
GI50 [1]: > 100 µM | TGI [1]: > 100 µM | GI50 [2]: > 100 µM | TGI [2]: > 100 µM | GI50 [3]: > 100 µM | TGI [3]: > 100 µM | GI50 [4]: 4.78 µM | TGI [4]: > 100 µM | GI50 [5]: 3.56 µM | TGI [5]: 13.7 µM | GI50 [6]: 4.96 µM | TGI [6]: 34.1 µM | GI50 [7]: 5.68 µM | TGI [7]: > 100 µM | GI50 [8]: 3.32 µM | TGI [8]: 23.6 µM | GI50 [9]: 3.28 µM | TGI [9]: 21.2 µM | GI50 [10]: 5.56 µM | TGI [10]: 31.8 µM | GI50 [11]: 1.82 µM | TGI [11]: 6.48 µM | GI50 [12]: 7.84 µM | TGI [12]: > 100 µM | GI50 [13]: 15.2 µM | TGI [13]: > 100 µM | GI50 [14]: 2.92 µM | TGI [14]: 6.8 µM | GI50 [15]: 6.89 µM | TGI [15]: > 100 µM | LC50 [16]: > 100 µM | LC50 [17]: > 100 µM | LC50 [18]: > 100 µM | LC50 [19]: > 100 µM | LC50 [20]: > 100 µM | LC50 [21]: > 100 µM | LC50 [22]: > 100 µM | LC50 [23]: > 100 µM | LC50 [24]: > 100 µM | LC50 [25]: > 100 µM | LC50 [26]: > 100 µM | LC50 [27]: > 100 µM | LC50 [28]: > 100 µM | LC50 [29]: > 100 µM | LC50 [30]: > 100 µM | LC50 [31]: > 100 µM | LC50 [32]: 72.4 µM | LC50 [33]: > 100 µM | LC50 [34]: > 100 µM
